# In the library only some 3.8% were active in any assay of this set; here they are far more common.
# Lipid droplet – modulators of hepatic lipid droplet formation; inhibition, % at 6.5 µM; AID 1656; AML12 mouse hepatocytes, oleate lipid droplets, BODIPY imaging; hit rate 0.4% among 240,000;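 active = lipid droplet intensity inhibited by at least 50%, with more than 500 cells counted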
#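 Material – mouse AML12 hepatocyte cell line, fixed after treatment · Compound dosing – one dose, 6.5 µM compound · Times – compound with oleate, overnight · Measured by – Image-based BODIPY and DAPI two-channel analysis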
# MrgX1 antag – antagonists of human MrgX1 receptor; MRGX1-HEK293 calcium flux, Fluo-4, BAM8-22 antagonism; hits give low values; B-score at 10 µM; Q96LB2; hit rate 1.3% among 310,000;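 active = calcium-response B-score plate-corrected more than 3 library SD below zero, starting fluorescence within 5 deviations, no agonist response on first addition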;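 note: peak minus trough fluorescence over baseline after final BAM8-22 challenge near maximal dose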
# Target sequence (Q96LB2 whole entry, looked up): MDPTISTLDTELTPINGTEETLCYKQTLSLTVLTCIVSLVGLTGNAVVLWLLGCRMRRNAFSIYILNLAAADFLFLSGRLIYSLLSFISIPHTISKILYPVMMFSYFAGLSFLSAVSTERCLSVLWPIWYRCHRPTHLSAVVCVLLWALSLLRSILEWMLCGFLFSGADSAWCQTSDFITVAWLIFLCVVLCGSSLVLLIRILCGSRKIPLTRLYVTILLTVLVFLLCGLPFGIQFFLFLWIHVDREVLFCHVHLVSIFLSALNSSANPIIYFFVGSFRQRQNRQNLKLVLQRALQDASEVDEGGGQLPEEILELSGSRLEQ
# MrgX1 ag – activates human MrgX1 receptor signaling; hit rate 0.44% among 310,000; MrgX1-HEK293 cells, Fluo-4 calcium fluorescence, agonist mode; hits give high values; Q96LB2; B-score at 10 µM; AID 588627;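 active = calcium response B-score plate-corrected fluorescence ratio at least 3 library SD, with starting fluorescence B-score inside 5 SD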
#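 Assay system: stable human MrgX1 HEK293 cell line. Quantity: 15,000 cells per well. Schedule: cells plated overnight, dye loaded 0.5 h 37 °C, 0.5 h room temperature. Detection: Fluo-4 NW calcium-flux fluorescence, kinetic read. Read-out basis: peak-minus-minimum fluorescence over baseline, converted to B scores. Control set: positive and negative control wells on each plate.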
# RGS4 pot – potentiators or activators of RGS4; HEK293 M3R/inducible RGS4, carbachol calcium flux Fluo4; hits give low values; B-score at 10 µM; hit rate 0.92% among 310,000; AID 463111;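 active = B-score of the integrated calcium signal more than 4 SD below the library mean, with starting fluorescence not abnormally high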;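 note: negative B-score means reduced calcium response which marks RGS4 activation or potentiation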
#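 Material: Inducible-RGS4 HEK293 cells carrying M3 receptor; also added: carbachol at ECmax as muscarinic agonist stimulus; incubation: compound preincubation 20 min at room temperature before agonist; signal: Fluo4-AM (2 µM) calcium-flux fluorescence, kinetic read; measure: integrated calcium ratio converted to B score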
# RGS4 inh – inhibitors of human RGS4; B-score at 10 µM; AID 463165; HEK293 M3R/RGS4 inducible, Fluo-4 calcium flux; hits give high values; triggered by carbachol at its EC20; hit rate 0.45% among 310,000;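 active = B-score, a plate-corrected calcium signal, over three deviations above library mean, with baseline fluorescence within five deviations of library mean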;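 note: RGS4 expression induced by doxycycline in cells with stable M3 receptor; B-score is computed from the integrated fluorescence ratio over baseline after carbachol; higher B-score means a larger calcium signal and so more RGS4 inhibition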
# Target sequence (P49798 whole entry, looked up): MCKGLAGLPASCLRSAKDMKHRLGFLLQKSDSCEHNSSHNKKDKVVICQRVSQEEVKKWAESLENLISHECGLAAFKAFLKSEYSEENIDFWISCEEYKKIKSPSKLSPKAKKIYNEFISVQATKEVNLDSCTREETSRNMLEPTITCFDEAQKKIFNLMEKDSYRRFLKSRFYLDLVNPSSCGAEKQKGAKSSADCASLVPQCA
# MrgX1 allo act – human MrgX1 positive allosteric modulation, primary screen; MrgX1-HEK293, Fluo-4 calcium flux, FDSS; hits give high values; hit rate 0.63% among 310,000; B-score at 10 µM; AID 588675; Q96LB2;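 active = plate-corrected calcium response at least 3 library SD above typical, normal starting fluorescence, not activating the receptor alone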;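 note: compound read alongside a low EC10 to EC30 dose of BAM8-22 agonist; peak minus trough fluorescence over baseline measured at the second addition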
# RGS4 inh valid – RGS4 inhibitor validation. HEK293 M3R/RGS4, carbachol calcium Fluo-4 fluorescence; carbachol added at its EC20; 0 = buffer wells, 100 = carbachol control. hit rate 65% among 1,700. AID 492999. calcium response, % at 10 µM. shares compounds with RGS4 inh;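 active = duplicate-averaged calcium response above the buffer-only control mean plus 5 SD of those controls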;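 note: integrated fluorescence ratio F max minus min over baseline F0; higher response in RGS4-induced cells means RGS4 inhibition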
# RGS4 uninduced – non-induced cell nonspecific activity of RGS4 inhibitors; shares compounds with RGS4 inh; HEK293 M3R non-induced, carbachol calcium Fluo-4; submaximal (EC20) carbachol stimulus; buffer wells 0%, carbachol control wells 100%; activity (percent), % at 10 µM; hit rate 20% among 1,900; AID 493000; call rule not given here;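 note: RGS4 induction absent so cells express M3R without RGS4; higher means more calcium signal and flags a non-specific hit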
# RGS4 inh ctr2 – second counter-screen for RGS4 inhibitors: non-induced cells without carbachol. shares compounds with RGS4 inh. HEK293 M3R/RGS4 non-induced, Fluo-4 calcium, no carbachol; normalised: buffer wells 0%, carbachol wells 100%. calcium response (agonist-mode artifact), % at 10 µM. hit rate 22% among 1,900. AID 493001;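 active = duplicate-averaged calcium rise in uninduced cells above buffer wells' mean plus 5 SD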
# The depositor's hits bear a star; i = inactive; / = not tested or not shown.
SMILES,Lipid droplet,MrgX1 antag,MrgX1 ag,RGS4 pot,RGS4 inh,MrgX1 allo act,RGS4 inh valid,RGS4 uninduced,RGS4 inh ctr2
Cc1ccccc1C1C(C#N)=C2N=C(N)c3ccccc3N2C2=C1C(=O)CCC2 (stereo not drawn),-8.8,i,i,i,i,i,/,/,/
CC(C)NC(=O)COc1ncnc2sccc12,/,i,i,i,i,i,/,/,/
O=C(NC1CCCC1)c1ccc2c(c1)N(Cc1ccc(F)cc1)CCS2,12.0,i,i,i,i,i,/,/,/
Fc1ccc(-c2cc(C(F)(F)F)nc(-n3cncn3)n2)cc1,11.7,i,i,i,i,i,/,/,/
Oc1c(Br)cc(Br)cc1C=NCc1ccccc1,11.7,i,i,i,i,i,/,/,/
Cc1ccc(CSC2=NCCN2C(=O)c2ccc([N+](=O)[O-])cc2)cc1,-21.0,i,i,i,i,i,/,/,/
Cc1cc(C)cc(NC2=NCC(=O)N2Cc2ccccc2)c1,-22.1,i,i,i,5.35*,i,i,i,i
Cc1[nH]n(-c2ccccc2)c(=O)c1C(C[N+](=O)[O-])c1ccc(Cl)cc1 (stereo not drawn),3.2,i,32.1*,i,9.98*,i,28.5%*,i,11.0%*
NC(=O)C1=C[C@@H](c2ccc(C(F)(F)F)cc2)C[C@@H](OCCCCO)O1,-1.7,i,i,i,i,i,/,/,/
O=C(Nc1sc2c(c1C(=O)NCC(O)CO)CCCC2)c1ccccc1 (stereo not drawn),/,i,i,i,i,i,/,/,/
CCc1nnc(NS(=O)(=O)c2ccc(N=Cc3c(C)[nH]n(-c4cccc(Cl)c4)c3=O)cc2)s1,3.4,i,i,i,i,i,/,/,/
O=[N+]([O-])c1ccc(Cl)c(-c2ccc(/C=N/n3cnnc3)o2)c1,-4.6,i,i,i,i,i,/,/,/
COc1ccc(NC(=O)CC2C(=O)N(Cc3ccccc3)C(=S)N2CCN2CCOCC2)cc1 (stereo not drawn),-4.6,i,i,i,i,i,/,/,/
CCN(C(=O)COC(=O)c1cccs1)c1c(N)n(Cc2ccccc2)c(=O)[nH]c1=O,/,i,i,i,i,i,/,/,/
COc1ccc(/C=C/C(=O)c2sc(-c3ccccc3)nc2C)cc1,-18.5,i,i,i,i,i,/,i,39.5%*
COc1ccccc1NC(=O)c1cc(S(=O)(=O)NC2CCCC2)ccc1F,-13.1,i,i,i,i,i,/,/,/
CCOC(=O)C1C(=O)NC(N2CCN(Cc3ccccc3)CC2)=NC1c1ccccc1 (stereo not drawn),-4.4,i,i,i,i,i,/,/,/
COc1ccc(NC(=O)CCn2cccc2)c(OC)c1,-8.5,i,i,i,i,i,/,/,/
COc1ccc(C)cc1S(=O)(=O)N1CCN(C(=O)c2ncoc2-c2ccc(F)cc2)CC1,8.9,i,i,i,i,i,/,/,/
COc1ccc(N2CCN(C(c3cccs3)C(C)NC(=O)C(=O)N3CCCCC3)CC2)cc1 (stereo not drawn),1.2,i,i,i,i,i,/,/,/
CCC(CC)C(=O)N1N=C(c2ccc(NS(C)(=O)=O)cc2)CC1c1ccc(C)cc1 (stereo not drawn),-0.4,i,i,i,i,i,/,/,/

# Screening data deposited in PubChem BioAssay by several laboratories.
